From ChEMBL document CHEMBL1148220, “Antineoplastic agents. 529. Isolation and structure of nootkastatins 1 and 2 from the Alaskan yellow cedar Chamaecyparis nootkatensis” (2004)
In brackets after ≈: the same amount, converted by molar mass. Activity calls are given as the source filed them. The rule behind the calls is not given here.

Columns and labels:
SF-268 = assay: Cytotoxicity against human SF268 cells after 48 hrs by SRB assay; type: functional; conditions: SF-268, 48 h
Micrococcus luteus [1] = assay: Antimicrobial activity against Micrococcus luteus Presque Isle 456 after 24 hrs by broth microdilution assay; type: functional
Procedure, shortened: (§1)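 Bacterial MICs were determined by NCCLS broth microdilution. Compounds were dissolved in a small volume of sterile DMSO and diluted in the appropriate medium just before testing. MIC was the lowest concentration giving no visible growth (optically clear). Assays were repeated on separate days.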

Cryptococcus neoformans [2] = assay: Antimicrobial activity against Cryptococcus neoformans ATCC 90122 after 24 hrs by broth microdilution assay in presence of 25% human serum; type: functional; conditions: ATCC 90112, 24 h, in the assay text read “ATCC 90112” for “ATCC 90122”
Procedure, shortened: (§2)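 For yeasts, NCCLS broth microdilution was run in medium supplemented with 25% heat-inactivated, filter-sterilized normal human serum. Compounds were reconstituted in sterile DMSO and diluted in medium just before the assay. MIC was the lowest concentration giving optically clear wells.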

Streptococcus pyogenes = assay: Antimicrobial activity against penicillin-resistant Streptococcus pyogenes after 24 hrs by broth microdilution assay in presence of 25% human serum; type: functional
Procedure, shortened: (§3)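 Bacterial NCCLS broth microdilution run in medium with 25% heat-inactivated, filter-sterilized normal human serum. Compounds were taken up in sterile DMSO and diluted in medium immediately before use. MIC was the lowest concentration with no visible growth (optically clear). Assays were repeated on separate days.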

Enterococcus faecalis [3] = assay: Antimicrobial activity against Enterococcus faecalis ATCC 29212 after 24 hrs by broth microdilution assay; type: functional; conditions: ATCC 29212, 24 h; procedure, shortened: as §1
[4] = tested on: Stenotrophomonas maltophilia; assay: Antimicrobial activity against Stenotrophomonas maltophilia ATCC 13637 at 64 ug/mL after 24 hrs by broth microdilution assay; type: functional, organism-based
Escherichia coli [5] = assay: Antimicrobial activity against Escherichia coli ATCC 25922 at 64 ug/mL after 24 hrs by broth microdilution assay; type: functional, organism-based
P388 = assay: Cytotoxicity against mouse P388 cells; type: functional; conditions: read-out: ED50 (the source's name)
MCF7 = assay: Cytotoxicity against human MCF7 cells after 48 hrs by SRB assay; type: functional; conditions: MCF7, 48 h
Streptococcus pneumoniae [6] = assay: Antimicrobial activity against Streptococcus pneumoniae ATCC 6303 after 24 hrs by broth microdilution assay; type: functional; conditions: ATCC 6303, 24 h; procedure, shortened: as §1
BXPC-3 = assay: Cytotoxicity against human BxPC3 cells after 48 hrs by SRB assay; type: functional; conditions: BXPC-3, 48 h
[7] = tested on: Staphylococcus epidermidis; assay: Antimicrobial activity against Staphylococcus epidermidis ATCC 49461 after 24 hrs by broth microdilution assay in presence of 25% human serum; type: functional; conditions: ATCC 49461, 24 h
Procedure, shortened: (§4)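 Bacteria were tested by NCCLS broth microdilution in medium containing 25% heat-inactivated, filter-sterilized normal human serum. Compounds were dissolved in sterile DMSO and diluted in medium immediately before use. MIC was the lowest concentration with no visible growth (optically clear). Assays were repeated on separate days.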

Enterococcus faecalis [8] = assay: Antimicrobial activity against Enterococcus faecalis ATCC 29212 after 24 hrs by broth microdilution assay in presence of 25% human serum; type: functional; conditions: ATCC 29212, 24 h; procedure, shortened: as §4
Enterococcus faecium = assay: Antimicrobial activity against vancomycin-resistant Enterococcus faecium after 24 hrs by broth microdilution assay in presence of 25% human serum; type: functional; procedure, shortened: as §3
Rhodococcus sp. = assay: Antimicrobial activity against Rhodococcus sp. after 24 hrs by broth microdilution assay in presence of 25% human serum; type: functional; conditions: Rhodococcus sp. (in: high G+C Gram-positive bacteria); procedure, shortened: as §4
Staphylococcus aureus [9] = assay: Antimicrobial activity against methicillin-resistant Staphylococcus aureus after 24 hrs by broth microdilution assay in presence of 25% human serum; type: functional; procedure, shortened: as §3
Cryptococcus neoformans [10] = assay: Antimicrobial activity against fluconazole-resistant Cryptococcus neoformans after 48 hrs by broth microdilution assay in presence of 25% human serum; type: functional
Candida albicans [11] = assay: Antimicrobial activity against Candida albicans ATCC 90028 after 48 hrs by broth microdilution assay in presence of 25% human serum; type: functional; conditions: ATCC 90028, 48 h; procedure, shortened: as §2
Micrococcus luteus [12] = assay: Antimicrobial activity against Micrococcus luteus Presque Isle 456 after 24 hrs by broth microdilution assay in presence of 25% human serum; type: functional; procedure, shortened: as §4
KM-20L2 = assay: Cytotoxicity against human KM20L2 cells after 48 hrs by SRB assay; type: functional; conditions: KM-20L2, 48 h
Streptococcus pneumoniae [13] = assay: Antimicrobial activity against penicillin-resistant Streptococcus pneumoniae after 24 hrs by broth microdilution assay in presence of 25% human serum; type: functional; procedure, shortened: as §3
[14] = tested on: Stenotrophomonas maltophilia; assay: Antimicrobial activity against Stenotrophomonas maltophilia ATCC 13637 after 24 hrs by broth microdilution assay in presence of 25% human serum; type: functional; conditions: ATCC 13637, 24 h; procedure, shortened: as §4
Candida albicans [15] = assay: Antimicrobial activity against Candida albicans ATCC 90028 at 64 ug/mL after 48 hrs by broth microdilution assay; type: functional, organism-based
Staphylococcus aureus [16] = assay: Antimicrobial activity against Staphylococcus aureus ATCC 29213 after 24 hrs by broth microdilution assay; type: functional; conditions: ATCC 29213, 24 h; procedure, shortened: as §1
Streptococcus pneumoniae [17] = assay: Antimicrobial activity against Streptococcus pneumoniae ATCC 6303 after 24 hrs by broth microdilution assay in presence of 25% human serum; type: functional; conditions: ATCC 6303, 24 h; procedure, shortened: as §4
Enterobacter cloacae [18] = assay: Antimicrobial activity against Enterobacter cloacae ATCC 13047 after 24 hrs by broth microdilution assay in presence of 25% human serum; type: functional; conditions: ATCC 13047, 24 h; procedure, shortened: as §4
Staphylococcus aureus [19] = assay: Antimicrobial activity against Staphylococcus aureus ATCC 29213 after 24 hrs by broth microdilution assay in presence of 25% human serum; type: functional; conditions: ATCC 29213, 24 h; procedure, shortened: as §4
Enterobacter cloacae [20] = assay: Antimicrobial activity against Enterobacter cloacae ATCC 13047 at 64 ug/mL after 24 hrs by broth microdilution assay; type: functional, organism-based
Escherichia coli [21] = assay: Antimicrobial activity against Escherichia coli ATCC 25922 after 24 hrs by broth microdilution assay in presence of 25% human serum; type: functional; conditions: ATCC 25922, 24 h; procedure, shortened: as §4
NCI-H460 = assay: Cytotoxicity against human NCI-H460 cells after 48 hrs by SRB assay; type: functional; conditions: NCI-H460, 48 h
Neisseria gonorrhoeae [22] = assay: Antimicrobial activity against Neisseria gonorrhoeae ATCC 49226 after 24 hrs by broth microdilution assay in presence of 25% human serum; type: functional; conditions: ATCC 49226, 24 h; procedure, shortened: as §4
Neisseria gonorrhoeae [23] = assay: Antimicrobial activity against Neisseria gonorrhoeae ATCC 49226 at 64 ug/mL after 24 hrs by broth microdilution assay; type: functional; conditions: ATCC 49226, 24 h
Nakaseomyces glabratus = assay: Antimicrobial activity against Candida glabrata after 48 hrs by broth microdilution assay in presence of 25% human serum; type: functional; procedure, shortened: as §2
DU-145 = assay: Cytotoxicity against human DU145 cells after 48 hrs by SRB assay; type: functional; conditions: DU-145, 48 h
Cryptococcus neoformans [24] = assay: Antimicrobial activity against Cryptococcus neoformans ATCC 90122 after 24 hrs by broth microdilution assay; type: functional; conditions: ATCC 90112, 24 h, in the assay text read “ATCC 90112” for “ATCC 90122”
Procedure, shortened: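 Yeasts were tested by NCCLS broth microdilution. Compounds were dissolved in a small volume of sterile DMSO and diluted in the appropriate medium immediately before testing. MIC was the lowest concentration inhibiting all visible growth (optically clear). Assays were repeated on separate days.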

Structure (SMILES) | GI50 (SF-268) | MBC (Micrococcus luteus [1]) | MIC (Micrococcus luteus [1]) | MIC (Cryptococcus neoformans [2]) | MIC (Streptococcus pyogenes) | MIC (Enterococcus faecalis [3]) | Activity [4] | Activity (Escherichia coli [5]) | EC50 (P388) | GI50 (MCF7) | MIC (Streptococcus pneumoniae [6]) | GI50 (BXPC-3) | GI50 (KM-20L2) | Activity (Candida albicans [15]) | MIC (Staphylococcus aureus [16]) | Activity (Enterobacter cloacae [20]) | GI50 (NCI-H460) | MIC (Neisseria gonorrhoeae [23]) | GI50 (DU-145) | MIC (Cryptococcus neoformans [24]) | other results
CC(C)O[C@@H]1C[C@H]2C(C)(C)CCC[C@]2(C)c2ccc(O)c(C(C)C)c2O1 [NOOTKASTATIN 2] | 2 µg/mL (≈ 5.55 µM) | 16 µg/mL (≈ 44.4 µM) | 1 µg/mL (≈ 2.77 µM) | > 64 µg/mL | > 64 µg/mL | 2 µg/mL (≈ 5.55 µM) | inactive | inactive | 5.8 µg/mL (≈ 16.1 µM) | 2.3 µg/mL (≈ 6.38 µM) | 64 µg/mL (≈ 178 µM) | 1.8 µg/mL (≈ 4.99 µM) | 2.4 µg/mL (≈ 6.66 µM) | inactive | 4 µg/mL (≈ 11.1 µM) | inactive | 2 µg/mL (≈ 5.55 µM) | 2 µg/mL (≈ 5.55 µM) | 2.2 µg/mL (≈ 6.1 µM) | 64 µg/mL (≈ 178 µM) | MBC (Enterococcus faecalis [3]): 32 µg/mL (≈ 88.8 µM); MBC (Streptococcus pneumoniae [6]): 64 µg/mL (≈ 178 µM); MIC [7]: > 64 µg/mL; MIC (Enterococcus faecalis [8]): > 64 µg/mL; MIC (Enterococcus faecium): > 64 µg/mL; MIC (Rhodococcus sp.): > 64 µg/mL; MIC (Staphylococcus aureus [9]): > 64 µg/mL; MIC (Cryptococcus neoformans [10]): > 64 µg/mL; MIC (Candida albicans [11]): > 64 µg/mL; MIC (Micrococcus luteus [12]): > 64 µg/mL; MIC (Streptococcus pneumoniae [13]): > 64 µg/mL; MIC [14]: > 64 µg/mL; MBC (Staphylococcus aureus [16]): 8 µg/mL (≈ 22.2 µM); MIC (Streptococcus pneumoniae [17]): > 64 µg/mL; MIC (Enterobacter cloacae [18]): > 64 µg/mL; MIC (Staphylococcus aureus [19]): > 64 µg/mL; MIC (Escherichia coli [21]): > 64 µg/mL; MIC (Neisseria gonorrhoeae [22]): > 64 µg/mL; MBC (Neisseria gonorrhoeae [23]): 2 µg/mL (≈ 5.55 µM); MIC (Nakaseomyces glabratus): > 64 µg/mL
CC(C)c1c(O)ccc2c1C=C[C@H]1C(C)(C)CCC[C@]21C | > 10 µg/mL |  | 4 µg/mL (≈ 14.1 µM) |  |  | 16 µg/mL (≈ 56.3 µM) | inactive | inactive | 3.7 µg/mL (≈ 13 µM) | > 10 µg/mL | 32 µg/mL (≈ 113 µM) | > 10 µg/mL | > 10 µg/mL | inactive | 16 µg/mL (≈ 56.3 µM) | inactive | > 10 µg/mL | 8 µg/mL (≈ 28.1 µM) | > 10 µg/mL | 16 µg/mL (≈ 56.3 µM) | 
CO[C@H]1C[C@H]2C(C)(C)CCC[C@]2(C)c2ccc(O)c(C(C)C)c21 [NOOTKASTATIN 1] | 0.85 µg/mL (≈ 2.69 µM) | 8 µg/mL (≈ 25.3 µM) | 2 µg/mL (≈ 6.32 µM) | > 64 µg/mL | > 64 µg/mL | 4 µg/mL (≈ 12.6 µM) | inactive | inactive | 1.5 µg/mL (≈ 4.74 µM) | 2 µg/mL (≈ 6.32 µM) | 64 µg/mL (≈ 202 µM) | 2.1 µg/mL (≈ 6.64 µM) | 0.98 µg/mL (≈ 3.1 µM) | inactive | 8 µg/mL (≈ 25.3 µM) | inactive | 0.75 µg/mL (≈ 2.37 µM) | 2 µg/mL (≈ 6.32 µM) | 1.1 µg/mL (≈ 3.48 µM) | 64 µg/mL (≈ 202 µM) | MBC (Enterococcus faecalis [3]): 16 µg/mL (≈ 50.6 µM); MBC (Streptococcus pneumoniae [6]): 64 µg/mL (≈ 202 µM); MIC [7]: > 64 µg/mL; MIC (Enterococcus faecalis [8]): > 64 µg/mL; MIC (Enterococcus faecium): > 64 µg/mL; MIC (Rhodococcus sp.): > 64 µg/mL; MIC (Staphylococcus aureus [9]): > 64 µg/mL; MIC (Cryptococcus neoformans [10]): > 64 µg/mL; MIC (Candida albicans [11]): > 64 µg/mL; MIC (Micrococcus luteus [12]): > 64 µg/mL; MIC (Streptococcus pneumoniae [13]): > 64 µg/mL; MIC [14]: > 64 µg/mL; MBC (Staphylococcus aureus [16]): 32 µg/mL (≈ 101 µM); MIC (Streptococcus pneumoniae [17]): > 64 µg/mL; MIC (Enterobacter cloacae [18]): > 64 µg/mL; MIC (Staphylococcus aureus [19]): > 64 µg/mL; MIC (Escherichia coli [21]): > 64 µg/mL; MIC (Neisseria gonorrhoeae [22]): > 64 µg/mL; MBC (Neisseria gonorrhoeae [23]): 4 µg/mL (≈ 12.6 µM); MIC (Nakaseomyces glabratus): > 64 µg/mL
